Measured values reported in PMC5091660 (Journal of medicinal chemistry, 2016).
“Also recorded” adds a separate entry of the source. Values belong to the compound of their own block, whether it stands above or below them.

Legend:
[1] = target: T1, S1P1 (Homo sapiens, UniProt P21453); test: competitive [^32P]S1P binding assay, S1P1; details: for decrease in S1P1 binding affinity relative to 28c: head group change of 28c; for IC50: S1P1 IC50, competition with [^32P]S1P, cell membranes expressing recombinant human S1P1
T1 sequence (P21453 whole entry): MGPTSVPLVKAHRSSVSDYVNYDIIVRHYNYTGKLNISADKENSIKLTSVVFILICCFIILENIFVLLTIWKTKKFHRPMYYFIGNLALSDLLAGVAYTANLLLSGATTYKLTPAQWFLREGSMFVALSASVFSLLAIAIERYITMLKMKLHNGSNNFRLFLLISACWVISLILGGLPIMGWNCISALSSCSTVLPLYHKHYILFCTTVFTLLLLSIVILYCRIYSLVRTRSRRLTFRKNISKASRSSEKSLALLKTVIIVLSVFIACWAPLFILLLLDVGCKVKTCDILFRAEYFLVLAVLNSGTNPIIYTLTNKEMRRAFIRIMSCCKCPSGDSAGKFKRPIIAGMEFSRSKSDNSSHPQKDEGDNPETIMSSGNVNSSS

[2] = target: recombinant human S1P3 (Homo sapiens, UniProt Q99500); test: competitive [^32P]S1P binding assay, S1P3
Chain of recombinant human S1P3 (Q99500 whole entry): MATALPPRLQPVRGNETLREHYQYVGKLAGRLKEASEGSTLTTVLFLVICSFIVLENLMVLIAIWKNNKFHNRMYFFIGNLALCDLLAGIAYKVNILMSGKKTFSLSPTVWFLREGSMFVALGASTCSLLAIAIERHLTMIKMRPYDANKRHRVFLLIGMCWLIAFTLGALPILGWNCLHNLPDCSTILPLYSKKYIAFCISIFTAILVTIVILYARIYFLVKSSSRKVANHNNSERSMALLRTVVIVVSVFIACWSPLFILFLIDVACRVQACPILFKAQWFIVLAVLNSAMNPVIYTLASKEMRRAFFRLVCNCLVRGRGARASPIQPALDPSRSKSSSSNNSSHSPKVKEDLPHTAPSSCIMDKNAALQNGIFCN

[3] = target: recombinant human S1P2 (Homo sapiens, UniProt O95136); test: competitive [^32P]S1P binding assay, S1P2
Chain of recombinant human S1P2 (O95136 whole entry): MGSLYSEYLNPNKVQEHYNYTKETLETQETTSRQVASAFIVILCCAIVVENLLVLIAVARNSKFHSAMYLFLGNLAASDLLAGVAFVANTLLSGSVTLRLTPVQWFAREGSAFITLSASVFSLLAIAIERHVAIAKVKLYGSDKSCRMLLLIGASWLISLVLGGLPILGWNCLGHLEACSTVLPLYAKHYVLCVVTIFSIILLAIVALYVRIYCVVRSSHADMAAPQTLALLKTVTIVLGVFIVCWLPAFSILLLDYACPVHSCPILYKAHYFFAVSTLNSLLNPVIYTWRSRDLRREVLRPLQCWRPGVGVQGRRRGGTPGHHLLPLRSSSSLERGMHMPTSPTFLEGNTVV

[4] = test system: liver of LPS-treated mice; test: [^15O]water microPET study of liver blood flow in LPS-treated and sham mice; assay type: in vivo, C57BL/6 mice; details: 10 min scan after bolus injection via tail vein
Outline: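 Adult male C57BL/6 mice (18–23 g) were pretreated ~24 h earlier with saline or LPS and kept under 2–3% isoflurane via nose cone on an Inveon PET/CT. After a transmission scan and CT, they received a bolus of [15O]water (30–55 MBq) by tail vein, followed by a 10 min dynamic scan, ~30 min before the 18F scan. Liver activity was expressed as SUV.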

[5] = target: T1, S1P1; test: in vitro functional assay; assay type: cell-based
Outline: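 S1P1-TANGO-U2OS cells at 312,500 cells/mL in unsupplemented Freestyle Expression Medium were grown 48 h at 37 °C, 5% CO2. Test compound in DMSO was added (controls 0.5% DMSO final), then incubated 5 h at 37 °C. LiveBLAzer FRET substrate mix with 10 mM probenecid was added for 2 h at r.t. in the dark. Read-out: excitation 405 nm, emission 460 and 535 nm.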

[6] = test system: liver of LPS-treated mice; test: acute biodistribution in LPS-treated and sham mice; assay type: in vivo, C57BL/6 mice; details: n = 4 per group
Outline: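 About 24 h after sham or LPS treatment, mice received the 18F-labelled test compound (~20 μCi, 0.74 MBq, in 10% ethanol/saline) by tail vein. A separate set received [99mTc]mebrofenin (~4 μCi, 148 KBq) under 2–3% isoflurane/oxygen. Mice were euthanized at 30 or 60 min (n = 4 per group per tracer). Tissues were weighed and gamma-counted against a dilution of the injectate.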

Compound: [15OH2] [[^15O]water]
liver uptake (TAC) in LPS-treated mice compared to sham mice [4]: no difference; also recorded: no significant change

Compound: O=C(O)C1CN(Cc2ccc3oc(-c4ccc(OCCF)c(C(F)(F)F)c4)nc3c2)C1 [Compound 15b, 1-((2-(4-(2-Fluoroethoxy)-3-(trifluoromethyl)phenyl)benzo[d]-oxazol-5-yl)methyl)azetidine-3-carboxylic Acid]
IC50 [1]: 76.4 ± 21.6 nM

Compound: O=C(O)C1CCN(c2ccc3oc(-c4ccc(-c5ccccc5OCCF)c(C(F)(F)F)c4)nc3c2)CC1 [Compound 18b, 1-(2-(2′-(2-Fluoroethoxy)-2-(trifluoromethyl)-[1,1′-biphenyl]-4-yl)benzo[d]oxazol-5-yl)piperidine-4-carboxylic Acid]
EC50 [5]: 3.04 nM

Compound: O=C(O)C1CCN(c2ccc3oc(-c4ccc(-c5ccc(F)cc5)c(C(F)(F)F)c4)nc3c2)CC1 [Compound 18a, 1-(2-(4′-Fluoro-2-(trifluoromethyl)-[1,1′-biphenyl]-4-yl)benzo[d]-oxazol-5-yl)piperidine-4-carboxylic Acid]
EC50 [5]: 0.76 nM

Compound: O=C(O)c1ccc(-c2ccc3oc(-c4ccc(-c5ccc(F)nc5)c(C(F)(F)F)c4)nc3c2)s1 [Compound 16, 5-(2-(4-(6-Fluoropyridin-3-yl)-3-(trifluoromethyl)phenyl)benzo-[d]oxazol-5-yl)thiophene-2-carboxylic Acid]
EC50 [5]: 2.99 nM
IC50 [1]: 334 ± 59 nM

Compound: [^99mTc]-N-(3-bromo-2,4,6-trimethyacetanilide) iminodiacetic acid [[^99mTc]mebrofenin]
liver uptake in LPS-treated mice compared with sham mice ([6]; 30 min postinjection): increased
liver uptake in LPS-treated mice compared with sham mice ([6]; 60 min postinjection): absence of a significant difference; also recorded: no significant difference

The next lines start with the values.

decrease in S1P1 binding affinity relative to 28c [1]: over 100 fold
Compound: FCCOc1ccc(-c2nc(-c3ccc(CNCc4nnn[nH]4)cc3)no2)cc1C(F)(F)F [Compound 28e, N-((1H-Tetrazol-5-yl)methyl)-1-(4-(5-(4-(2-fluoroethoxy)-3-(trifluoromethyl)phenyl)-1,2,4-oxadiazol-3-yl)phenyl)methanamine]

IC50 [2]: > 1000 nM
IC50 [3]: > 1000 nM
Compound: O=C(O)C1CN(Cc2ccc(-c3noc(-c4ccc(OCCF)cc4)n3)cc2)C1 [Compound 28b, 1-(4-(5-(4-(2-Fluoroethoxy)phenyl)-1,2,4-oxadiazol-3-yl)benzyl)-azetidine-3-carboxylic Acid]

IC50 [3]: > 1000 nM
Compound: CCOc1ccc(-c2nc(-c3ccc(CN4CC(C(=O)O)C4)cc3)no2)cc1 [Compound 28a, 1-(4-(5-(4-Ethoxyphenyl)-1,2,4-oxadiazol-3-yl)benzyl)azetidine-3-carboxylic Acid]

IC50 [2]: > 1000 nM
IC50 [3]: > 1000 nM
decrease in S1P1 binding affinity relative to 28c [1]: 20 fold
Compound: O=C(O)C1CCN(Cc2ccc(-c3noc(-c4ccc(OCCF)c(C(F)(F)F)c4)n3)cc2)CC1 [Compound 28d, 1-(4-(5-(4-(2-Fluoroethoxy)-3-(trifluoromethyl)phenyl)-1,2,4-oxadiazol-3-yl)benzyl)piperidine-4-carboxylic Acid]

IC50 [2]: > 1000 nM
IC50 [3]: > 1000 nM
Compound: O=C(O)C1CN(Cc2ccc(-c3noc(-c4ccc(OCCF)c(C(F)(F)F)c4)n3)cc2)C1 [Compound 28c, 1-(4-(5-(4-(2-Fluoroethoxy)-3-(trifluoromethyl)phenyl)-1,2,4-oxadiazol-3-yl)benzyl)azetidine-3-carboxylic Acid]

EC50 [5]: 11.1 nM
Compound: O=C(O)C1CCN(c2ccc3oc(-c4ccc(-c5ccc(OCCF)cc5)c(C(F)(F)F)c4)nc3c2)CC1 [Compound 18c, 1-(2-(4′-(2-Fluoroethoxy)-2-(trifluoromethyl)-[1,1′-biphenyl]-4-yl)benzo[d]oxazol-5-yl)piperidine-4-carboxylic Acid]

EC50 [5]: 4.9 nM
Compound: COc1cccc(-c2ccc(-c3nc4cc(N5CCC(C(=O)O)CC5)ccc4o3)cc2C(F)(F)F)c1 [Compound 18e, 1-(2-(3′-Methoxy-2-(trifluoromethyl)-[1,1′-biphenyl]-4-yl)benzo-[d]oxazol-5-yl)piperidine-4-carboxylic Acid]

EC50 [5]: 4.47 nM
IC50 [1]: 498 ± 335 nM
Compound: O=C(O)C1CCN(c2ccc3oc(-c4ccc(-c5ccc(C(F)(F)F)cc5)c(C(F)(F)F)c4)nc3c2)CC1 [Compound 18d, 1-(2-(2,4′-Bis(trifluoromethyl)-[1,1′-biphenyl]-4-yl)benzo[d]-oxazol-5-yl)piperidine-4-carboxylic Acid]

IC50 [1]: > 100 nM
Compound: COc1ccc(-c2nc(-c3ccc(CN4CC(C(=O)O)C4)cc3)no2)cc1C(F)(F)F [Compound 28f, 1-(4-(5-(4-Methoxy-3-(trifluoromethyl)phenyl)-1,2,4-oxadiazol-3-yl)benzyl)azetidine-3-carboxylic Acid]
